Data on 4 molecules can be found in ChEMBL document CHEMBL1152945, “Synthesis and biological activity of a fluorescent schweinfurthin analogue” (Bioorg Med Chem, 2009).

Assay [1] relates to SF-295. Description: Inhibition of ROCK in human SF295 cells assessed as change in morphology at 10 uM after 24 hrs using DAPI staining by multi-photon microscopy. The assay is classed as cell-based. The essentials:
(§1)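 Cells grown on sterile coverslips to 65% confluency, then treated. Then fixed in 3.7% formaldehyde for 15 min, permeabilized in 0.2% Triton X-100 for 4 min, blocked in 1% BSA for 30 min and stained 20 min with phalloidin for F-actin. Mounted in DAPI-containing medium, imaged by multi-photon microscopy. SF-295 kept in RPMI 1640; A549 in F-12; both with 10% FCS.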

For assay [2], the system named is SF-539. Description: Cytotoxicity against human SF539 cells after 44 hrs by MTT assay. In kind it is functional. To be noted: SF-539, 44 h.
Assay [3] concerns SNB-75. Description: Cytotoxicity against human SNB75 cells after 44 hrs by MTT assay. In kind it is functional. The settings on record: SNB-75, 44 h.
The subject of assay [4] is SF-295. In words: Cytotoxicity against human SF295 cells after 44 hrs by MTT assay. In kind it is functional, cell-based. The settings on record: SF-295, 44 h. The essentials: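 SF-295 glioblastoma cells grown in RPMI 1640 with 10% fetal calf serum and pen-strep at 37 °C, 5% CO2. Plated in 24-well plates and dosed at 65% confluency. Thiazolyl blue tetrazolium added 44 h after treatment. At 48 h, HCl/Triton X-100/isopropanol solubiliser added, then overnight at 37 °C with gentle agitation. Absorbance read at 540 nm, 630 nm reference.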

The test system of assay [5] is A549. Description: Effect on morphology in human A549 cells assessed as induction of ruffled F-actin at 10 uM after 24 hrs using DAPI staining by multi-photon microscopy. The assay is classed as functional, cell-based. The essentials:
as §1

Assay [6] relates to SF-295. Description: Effect on morphology of human SF295 cells assessed as induction of ruffled F-actin at 10 uM after 24 hrs using DAPI staining by multi-photon microscopy. The assay is classed as functional, cell-based. The essentials:
as §1

The test system of assay [7] is SF-295. Description: Effect on morphology of human SF295 cells at 500 nM after 48 hrs using DAPI staining by multi-photon microscopy. In kind it is functional, cell-based. The gist of the method:
as §1

Assay [8] relates to A549. Description: Effect on morphology of human A549 cells at 500 nM after 48 hrs using DAPI staining by multi-photon microscopy. The assay is classed as functional, cell-based. The gist of the method: as §1
In assay [9] the test system is SF-295. Description: Effect on cytosolic localization in human SF295 cells assessed as increase in fluorescence intensity at 100 nM by fluorescence microscopy. In kind it is functional, cell-based. The essentials:
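SF-295 cells on sterile coverslips at 65% confluency, treated for varied intervals across a concentration range. Washed three times in complete medium to remove compound, mounted right away, and live compound fluorescence imaged by multi-photon microscopy against untreated-cell autofluorescence.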

For assay [10], the system named is A549. Description: Cytotoxicity against human A549 cells after 44 hrs by MTT assay. The assay is classed as functional, cell-based. The gist of the method: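 A549 cells in F-12 medium with 10% fetal calf serum and pen-strep, 37 °C, 5% CO2, treated in 24-well plates at 65% confluency. MTT added 44 h after treatment; at 48 h, solubilizer (HCl, Triton X-100, isopropanol) added, overnight at 37 °C with gentle agitation. Absorbance read at 540 nm with 630 nm reference.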

In assay [11] the test system is A549. Description: Effect on morphology of human A549 cells at 500 nM after 24 hrs using DAPI staining by multi-photon microscopy. In kind it is functional, cell-based. The gist of the method:
as §1

Assay [12] has as its system SF-295. In words: Effect on morphology of human SF295 cells at 500 nM after 24 hrs using DAPI staining by multi-photon microscopy. The assay is classed as functional, cell-based. The essentials:
as §1

Activity calls are given as the source filed them. The calls are words filed in the database; no cut-off is given here.

Regarding `COc1cc(/C=C/c2cc(O)c(C/C=C(\C)CCC=C(C)C)c(O)c2)cc2c1O[C@]1(C)CC[C@@H](O)C(C)(C)[C@H]1C2`, in assay [1], the result was Active.
For `CC(C)=CCC/C(C)=C/Cc1c(O)cc(/C=C/c2cc(O)c3c(c2)C[C@@H]2C(C)(C)[C@H](O)[C@H](O)C[C@@]2(C)O3)cc1O` [SCHWEINFURTHIN A], the GI50 in assay [2] came out at 10 nM; in [3], 15 nM; in assay [4] it was 11 nM.
On to `C[C@@H](N)[C@H]1CC[C@H](C(=O)Nc2ccncc2)CC1`, for which the result in [5] and in assay [6] was Active.
Turning to `COc1cc(/C=C/c2cc(O)c(/C=C/c3cccc(O)c3)c(O)c2)cc2c1O[C@]1(C)CC[C@@H](O)C(C)(C)[C@H]1C2`, the result in assay [7], in assay [1], in [9] and in assay [10] was Active. For the same molecule, the outcome in assay [8], in assay [11] and in assay [12] was inactive. Besides, half-maximal inhibition in assay [4] (IC50) required 800 nM.
